Compounds with a hit are over-represented: about 8.7% of the library has one in this group of screens.
PostGolgi yeast: growth inhibition of a yeast mutant, post-Golgi transport screen. post-Golgi transport phenotypic cell assay. inhibition, % at 10 µM. actives 0.9% (n = 98,000). AID 739;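 further: yeast cells grown in 1536-well plates; yeast grown about 18 h at 30C before absorbance read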
PostGolgi ctrl: inhibits growth of the yeast control strain; efflux-deficient yeast background strain, growth absorbance A615, 16 h; inhibition, % at 10 µM; actives 5% (n = 98,000)
Pyk2 oligo antag: antagonists of human Pyk2 oligomerization. Q14289. Q293 cells, Pyk2 FERM NanoBiT luminescence; hits give low values. z-score (the deposit names both 25 µM and 10 µM). actives 0.83% (n = 99,000);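 active means Z-score of -3 or lower, scaled per plate to the spread of control and sample wells; inactive means z-score above -3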;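 further: negative z-score means lost luminescence so less FERM oligomerization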
Cav32 inh: human Cav3.2 channel inhibition, primary screen; Cav3.2-expressing cells, Fluo-4 calcium fluorescence FDSS; hits give low values; O95180; AID 449739; actives 4% (n = 100,000); B-score at 10 µM;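 active means single-dose well whose peak fluorescence ratio is a statistical outlier from its plate by either plate-standardised score or position-corrected B-score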
Target sequence (O95180 whole entry, looked up): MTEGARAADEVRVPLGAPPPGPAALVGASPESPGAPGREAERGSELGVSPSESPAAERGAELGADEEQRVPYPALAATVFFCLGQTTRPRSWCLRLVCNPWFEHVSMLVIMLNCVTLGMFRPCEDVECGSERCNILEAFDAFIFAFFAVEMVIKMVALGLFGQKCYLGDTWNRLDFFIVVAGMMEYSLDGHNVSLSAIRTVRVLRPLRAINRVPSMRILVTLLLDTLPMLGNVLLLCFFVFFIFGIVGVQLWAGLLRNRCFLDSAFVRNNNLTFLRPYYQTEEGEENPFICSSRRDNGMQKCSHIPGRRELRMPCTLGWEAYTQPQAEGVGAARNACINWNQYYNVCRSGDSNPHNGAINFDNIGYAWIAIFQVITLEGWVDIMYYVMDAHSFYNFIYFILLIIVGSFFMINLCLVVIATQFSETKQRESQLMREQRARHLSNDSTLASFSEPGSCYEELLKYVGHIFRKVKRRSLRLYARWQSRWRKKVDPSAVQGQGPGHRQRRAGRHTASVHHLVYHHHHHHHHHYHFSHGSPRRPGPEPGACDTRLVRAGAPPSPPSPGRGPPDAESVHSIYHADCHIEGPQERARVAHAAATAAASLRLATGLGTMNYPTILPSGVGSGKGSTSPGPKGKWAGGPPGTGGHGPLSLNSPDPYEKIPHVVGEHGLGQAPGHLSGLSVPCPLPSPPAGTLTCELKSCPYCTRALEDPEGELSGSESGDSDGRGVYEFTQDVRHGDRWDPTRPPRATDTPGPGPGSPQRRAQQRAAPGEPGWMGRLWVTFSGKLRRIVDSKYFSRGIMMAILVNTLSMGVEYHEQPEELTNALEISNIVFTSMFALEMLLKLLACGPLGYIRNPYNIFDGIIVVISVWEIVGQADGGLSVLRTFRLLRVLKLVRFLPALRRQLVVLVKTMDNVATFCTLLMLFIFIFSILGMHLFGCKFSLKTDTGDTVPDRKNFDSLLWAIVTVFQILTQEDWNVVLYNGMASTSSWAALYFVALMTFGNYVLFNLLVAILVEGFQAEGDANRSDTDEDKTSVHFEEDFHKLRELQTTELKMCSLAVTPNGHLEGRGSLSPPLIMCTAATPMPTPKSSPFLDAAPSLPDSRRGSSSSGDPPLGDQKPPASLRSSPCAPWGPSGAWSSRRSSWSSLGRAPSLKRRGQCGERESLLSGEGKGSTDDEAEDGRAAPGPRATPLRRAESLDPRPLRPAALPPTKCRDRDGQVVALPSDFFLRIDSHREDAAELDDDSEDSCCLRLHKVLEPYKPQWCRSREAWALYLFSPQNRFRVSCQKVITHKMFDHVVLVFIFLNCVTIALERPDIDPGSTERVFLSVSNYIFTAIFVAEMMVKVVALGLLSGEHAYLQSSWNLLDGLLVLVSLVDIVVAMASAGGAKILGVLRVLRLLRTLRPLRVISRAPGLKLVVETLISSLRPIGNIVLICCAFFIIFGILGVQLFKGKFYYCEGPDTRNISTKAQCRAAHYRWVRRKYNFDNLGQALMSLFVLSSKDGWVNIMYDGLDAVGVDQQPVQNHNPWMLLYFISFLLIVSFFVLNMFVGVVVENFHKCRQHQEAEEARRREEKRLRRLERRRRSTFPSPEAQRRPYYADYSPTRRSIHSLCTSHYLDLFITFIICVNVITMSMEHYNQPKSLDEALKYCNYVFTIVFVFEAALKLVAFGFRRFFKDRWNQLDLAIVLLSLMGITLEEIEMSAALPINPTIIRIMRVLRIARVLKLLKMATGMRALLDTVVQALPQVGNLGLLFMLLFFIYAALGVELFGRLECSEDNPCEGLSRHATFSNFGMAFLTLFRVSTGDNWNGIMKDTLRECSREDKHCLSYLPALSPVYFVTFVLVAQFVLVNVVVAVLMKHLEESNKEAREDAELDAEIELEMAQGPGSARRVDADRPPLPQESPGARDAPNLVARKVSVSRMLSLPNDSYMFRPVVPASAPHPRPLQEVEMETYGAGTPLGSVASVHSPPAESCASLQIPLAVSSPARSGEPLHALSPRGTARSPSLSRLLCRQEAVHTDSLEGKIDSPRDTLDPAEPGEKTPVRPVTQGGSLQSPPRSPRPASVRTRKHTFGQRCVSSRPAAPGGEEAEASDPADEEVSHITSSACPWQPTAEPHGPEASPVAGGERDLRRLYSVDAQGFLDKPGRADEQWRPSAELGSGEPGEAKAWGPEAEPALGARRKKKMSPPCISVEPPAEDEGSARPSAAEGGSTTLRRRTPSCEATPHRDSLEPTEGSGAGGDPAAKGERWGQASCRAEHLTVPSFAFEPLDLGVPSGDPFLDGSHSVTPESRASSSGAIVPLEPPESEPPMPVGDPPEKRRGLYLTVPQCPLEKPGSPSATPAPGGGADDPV
E coli WT exp: growth inhibitors of E. coli BW25113 wild type; OD600 absorbance; growth inhibition, % at 100 µM; actives 0.15% (n = 98,000); AID 710;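 active means growth inhibition above about 50% at one test dose, limit read from the data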;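 further: growth measured after 20 h incubation at 37 °C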
Ecoli tolC: growth inhibitors of E. coli BW25113 tolC mutant; actives 2.2% (n = 65,000); growth inhibition, % at 10 µM (by protocol); OD615;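 active means growth inhibition at or above a cutoff equal to the mean over every tested compound plus 3 SD, cut at about 60% in these data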;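 further: growth measured after 20 h incubation at 37 °C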
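Doses: one dose of 10 µM final / Material: E. coli BW25113 ΔtolC::kan, tolC deletion mutant strain / Buffer or medium: LB with kanamycin 50 µg/mL / Evaluation: percent growth inhibition / Detection: optical density read at 615 nm / Incubation: 37 °C, 20 h exposure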
* marks the source's active call; other numbers are inactive results; . = not tested or not shown. Unless noted, no stated cut-off is given here; in the data, active means inhibition above about 30%; inactive means the rest.

SMILES | PostGolgi yeast | PostGolgi ctrl | Pyk2 oligo antag | Cav32 inh | E coli WT exp | Ecoli tolC
COc1ccc(Cn2nnnc2C(c2cccs2)N2CCOCC2)cc1 (configuration not stated) | 7.5 | 7.1 | 0.58 | 1.16 | -9.0 | -8.4
O=C(NC12CC3CC(CC(C3)C1)C2)C12CC3CC(C1)CC(n1cnc(Cl)n1)(C3)C2 | -4.7 | 44.7* | 1.23 | 0.248 | -9.0 | .
CCCOc1ccc(C(O)C(CN2CCOCC2)c2ccccc2)cc1 (configuration not stated) | 11.2 | 10.6 | 1.29 | 0.585 | 7.0 | .
COc1ccc(Cn2c(SCc3ccc(C)cc3)nc3cc(OC)c(OC)cc3c2=N)cc1Cl | 32.5* | 67.5* | 0.12 | -0.175 | -6.0 | .
O=C(/C(=C/c1ccccc1)c1ccccc1)N1CCCCC1 | -4.8 | 8.8 | -0.23 | -2.24 | 6.0 | .
Cc1ccc(C)c(S(=O)(=O)NC(C)C(=O)Nc2ccc(-c3nc4ccccc4s3)cc2)c1 (configuration not stated) | -4.2 | 32.9* | -0.39 | 0.554 | -6.0 | .
OC(COc1ccc(Cl)cc1)CN1CCCCC1 (configuration not stated) | 0.5 | 3.7 | 0.12 | 0.0494 | 6.0 | -9.3
CCOC(=O)Cn1c(S(=O)(=O)Cc2ccc(F)cc2)nc(-c2ccccc2)c1-c1ccccc1 | -0.5 | 20.8 | -1.33 | -2.42 | -10.0 | .
O=C(Nc1sc2c(c1C(=O)O)CCC2)c1ccccc1 | 26.3 | 20.6 | -0.48 | 0.832 | -9.0 | .
O=C(Nc1ccc(S(=O)(=O)N2CCCc3ccccc32)cc1)C1CCCO1 (configuration not stated) | 6.1 | 27.3 | 0.21 | -1.35 | -11.0 | 67.6*
CC(=O)Nc1ccc(S(=O)(=O)N2CCCCC2c2cccnc2)cc1 (configuration not stated) | 0.8 | 34.9* | -0.94 | -0.0283 | 5.0 | 5.6
Cc1ccccc1-c1cc(C(=O)Nc2sc(C(=O)OC(C)C)c(C)c2C#N)c2ccccc2n1 | 1.8 | 6.3 | -3.9* | -3.16 | -18.0 | .
O=C(CCn1nc(-c2ccccc2)c2ccccc2c1=O)NCC1CCCO1 (configuration not stated) | 2.4 | 11.5 | 0.13 | . | -1.0 | 3.2
Cc1nc(NC(C)c2ccccc2)c2oc3ccccc3c2n1 (configuration not stated) | 8.9 | 74.3* | -0.58 | -1.91 | 5.0 | 15.9
CC1Cc2cc(-c3csc(NC(=O)Cc4cccs4)n3)ccc2N1S(C)(=O)=O (configuration not stated) | -28.2 | 24.9 | -3.12* | . | -13.0 | 63.4*
CCOC(=O)C[C@H]1c2ccccc2S(=O)(=O)N1c1cccc(OC)c1 | . | . | . | -0.604 | . | .
CC(Oc1ccc(NC(=O)c2ccco2)cc1)C(=O)N1c2ccccc2CC1C (configuration not stated) | 17.4 | 25.0 | -0.31 | -1.78 | 1.0 | 22.1
C=C(C)c1cccc(C(C)(C)NC(=O)Nn2cnnc2)c1 | -7.9 | 8.6 | 0.89 | -0.712 | 4.0 | 1.1
CCOc1ccc(Cl)cc1CSc1n[nH]c(CC)n1 | -8.7 | 34.5* | 0.15 | -0.211 | 10.0 | -2.1
O=C(NCC1COc2ccccc2O1)c1ccc(NC(=O)c2ccco2)cc1 (configuration not stated) | 3.1 | 16.9 | -1.29 | -1.78 | -14.0 | 18.7
N#CC1=C(N)SC(C(=O)c2ccccc2)C1c1cccs1 (configuration not stated) | . | . | 2.38 | -2.71 | . | .
Clc1ccc(-c2nc(N3CCCCC3)nc3ccccc23)cc1 | . | . | -0.05 | -0.0198 | . | .
Cc1ccc(N2CN=c3s/c(=C\c4ccccn4)c(=O)n3C2)cc1 | 4.0 | -2.0 | 0.06 | -0.469 | 4.0 | 8.3
CCn1c(Cn2nnc(-c3ccccc3)n2)nnc1SCc1ccc(Cl)c(Cl)c1 | 2.1 | 45.6* | 1.19 | -4.21 | -30.0 | 73.3*
Cc1ccc(/C=C/C(=O)c2c(C)nc3ccccn23)cc1 | -1.8 | 33.2* | -0.71 | . | -7.0 | .
SMILES | PostGolgi yeast | PostGolgi ctrl | Pyk2 oligo antag | Cav32 inh | E coli WT exp | Ecoli tolC
Cc1ccc2cc(CN(CCCN3CCOCC3)C(=O)NC3CCCCC3)c(=O)[nH]c2c1C | 0.5 | 5.2 | 0.31 | 0.736 | 6.0 | 18.4
CC1CN(C2CCN(C(=O)c3ccccc3Cl)CC2)CC(C)O1 (configuration not stated) | -2.2 | 5.0 | 0.39 | . | 2.0 | 1.1
O=c1cc(CN2CCN(c3ccccc3)CC2)c2c(ccc3ccccc32)o1 | 6.0 | 32.4* | -0.75 | -2.04 | -16.0 | 11.9
O=C(OCn1ncc(Br)c(Br)c1=O)c1ccccc1Cl | 107.5* | 34.3* | 1.74 | 0.21 | 12.0 | .
Cc1ccc(-n2nnnc2SCC(=O)Nc2ccccc2N2CCCCC2)cc1C | -7.3 | 19.9 | -0.27 | -4.09* | -15.0 | 19.5
c1ccc(CNc2ncnc3c2cnn3Cc2ccccc2)cc1 | . | . | -1.31 | -3.07 | . | .
COc1ccc(OC)c(NC(=O)CSCc2cnn(-c3ccccc3)c2-n2cccc2)c1 | 12.4 | 29.4 | 0.4 | -9.09* | -22.0 | 48.9
COc1cc(S(=O)(=O)N2CCN(C(=O)c3ccccc3F)CC2)c(OC)cc1NC(C)=O | -3.4 | 3.5 | 0.26 | 0.959 | -3.0 | -8.4
O=C1c2ccccc2CCC12N=NCC2c1ccc(Cl)cc1 (configuration not stated) | 0.6 | 4.6 | 1.09 | -2.18 | -6.0 | .
COc1cccc(C(=O)N(Cc2ccc(N(C)C)cc2)C2CCS(=O)(=O)C2)c1 (configuration not stated) | 4.3 | 4.7 | -0.49 | 0.776 | 6.0 | 0.7
N#Cc1c(Cl)c(Cl)c2nnc(-c3ccc(Br)cc3)n2c1Cl | -1.2 | -2.3 | . | 1.48 | 6.0 | .
CC1(C)CC2CC(C)(CN2C(=O)COC(=O)c2ccc(Cl)c(N)c2)C1 (configuration not stated) | -1.4 | 17.4 | 0.95 | -6.45* | -7.0 | .
Cc1noc(NS(=O)(=O)c2ccc(NC(=O)CSc3nc4ccccc4[nH]3)cc2)c1C | -2.1 | 37.0* | 0.23 | -2.16 | 7.0 | 10.8
O=C(Nc1ccccc1)C1=C[C@@H](c2ccc3c(c2)OCO3)C[C@@H](OCCCCO)O1 | . | . | . | -0.961 | . | .
CCOc1ccccc1NC(=O)N1CCCC1C(=O)Nc1ccc(NC(C)=O)cc1 (configuration not stated) | 19.0 | 6.0 | 0.4 | 0.0998 | 4.0 | -9.5
Cc1cc(C)nc(-n2nc(C)cc2NC(=O)c2cccc(S(=O)(=O)N3CCCCC3)c2)n1 | -3.6 | 20.8 | . | 1.71 | 3.0 | .
COc1ccccc1Nc1nc(N)nc(CSc2ncccn2)n1 | -4.2 | 32.1* | -0.42 | -0.473 | 0.0 | -7.4
O=C(CN(C1CCCCC1)S(=O)(=O)c1ccc(F)cc1)Nc1ccc2c(c1)OCO2 | . | . | -1.62 | -5.56* | . | .
O=C1CCN2C=Nc3cccc4ccc1c2c34 | 4.7 | -1.5 | 0.43 | -8.51* | 17.0 | 55.6
N#CC1=C(N)S[C@@H](C(=O)c2ccc(F)cc2)[C@@H]1c1cccs1 | . | . | -0.54 | -4.67* | . | .
CCOc1cc(C)nc(N2CCN(C3CCCCC3)CC2)n1 | -0.3 | 5.7 | 0.2 | 0.124 | 2.0 | -8.3
CC(C)CC1N=C2c3ccccc3N=C(SCc3cc(=O)n4ccccc4n3)N2C1=O (configuration not stated) | . | . | . | . | . | 6.2
O=C1CCc2cc(S(=O)(=O)N3CCCC3C(=O)NC3CCCCCCC3)ccc2N1 (configuration not stated) | -5.5 | -2.1 | . | 0.454 | 4.0 | .
CC(C)N1CC=C2C(C#N)=C(N)C(C#N)(C#N)C(c3ccccc3)C2C1 (configuration not stated) | 0.3 | 3.8 | -1.15 | -1.97 | 4.0 | -6.1
COc1cccc(NS(=O)(=O)c2ccc3[nH]cc(C(=O)NCCC(C)C)c(=O)c3c2)c1 | 8.6 | 40.8* | -1.68 | -0.851 | 2.0 | 31.3
CC1CN=C(N(C(=O)Nc2ccccc2)C(C)C)S1 (configuration not stated) | . | . | 0.43 | -0.303 | . | .
CCOCCc1nnc(NC(=O)COC)s1 | -6.6 | -0.6 | -0.24 | 0.606 | 5.0 | -18.8
